{
  "source": "ChEMBL document CHEMBL1132994",
  "about": "“Synthesis and anticonvulsant and neurotoxic properties of substituted N-phenyl derivatives of the phthalimide pharmacophore” (J Med Chem, 2000)",
  "key": {"Rattus norvegicus [1]": {"tested_on": "Rattus norvegicus", "assay": "Anticonvulsant activity was measured in rats through seizures induced by maximal electroshock (MES) tests by oral administration of drug after 15 minutes.", "type": "functional", "procedure,_shortened": "(§1)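 Rats given a single oral dose of 30 or 50 mg/kg, depending on compound; MES protection scored at 15, 30, 60, 120 and 240 min. Activity graded by fraction of animals protected (0-25%, 25-50%, 50-75%, 75-100%); neurotoxicity monitored at the same time points.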"}, "Rattus norvegicus [2]": {"tested_on": "Rattus norvegicus", "assay": "Effective dose required to assure anticonvulsant protection in 50% of rats dosed orally by scPTZ test.", "type": "functional", "conditions": "po", "procedure,_shortened": "(§2)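 Rats dosed orally; ED50 is the dose giving anticonvulsant protection in 50% of animals in the MES or scPtz test. TD50 is the minimal neurotoxic dose in 50% of animals. Time to peak effect was also determined.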"}, "Rattus norvegicus [3]": {"tested_on": "Rattus norvegicus", "assay": "(§3) Toxicity screening in rats dosed orally with the compound; No toxicity", "type": "organism-based", "conditions": "in vivo, po"}, "Rattus norvegicus [4]": {"tested_on": "Rattus norvegicus", "assay": "Anticonvulsant activity was measured in rats through seizures induced by maximal electroshock (MES) tests by oral administration of drug after 1 hour.", "type": "functional", "procedure,_shortened": "as §1"}, "Mus musculus [5]": {"tested_on": "Mus musculus", "assay": "Anticonvulsant activity in mice through seizures induced by maximal electroshock (MES) tests after ip administration at a concentration of 100 mg/kg after 30 min; active", "type": "functional, organism-based", "design": "dose 100 mg/kg"}, "Rattus norvegicus [6]": {"tested_on": "Rattus norvegicus", "assay": "Effective dose required to assure anticonvulsant protection in 50% of rats dosed orally by MES test.", "type": "functional", "conditions": "po", "procedure,_shortened": "as §2"}, "Rattus norvegicus [7]": {"tested_on": "Rattus norvegicus", "assay": "Anticonvulsant activity was measured in rats through seizures induced by maximal electroshock (MES) tests by oral administration of drug after 4 hours.", "type": "functional", "procedure,_shortened": "as §1"}, "Mus musculus [8]": {"species_on_record": "Mus musculus", "assay": "Current response was measured on 1 uM GABA at 30 uM concentration on 6 isolated mouse cortical neurons.", "type": "functional"}, "Mus musculus [9]": {"tested_on": "Mus musculus", "assay": "Anticonvulsant activity in mice through seizures induced by sc pentylenetetrazole (intraperitoneal administration at a concentration of 300 mg/kg after 30 min; active", "type": "functional, organism-based", "design": "dose 300 mg/kg"}, "Mus musculus [10]": {"species_on_record": "Mus musculus", "assay": "Current response was measured on 1 uM GABA at 100 uM concentration on 10 isolated mouse cortical neurons.", "type": "functional"}, "Mus musculus [11]": {"tested_on": "Mus musculus", "assay": "Anticonvulsant activity in mice through seizures induced by maximal electroshock (MES) tests after ip administration at a concentration of 300 mg/kg after 4 hours; Inactive", "type": "functional, organism-based", "design": "dose 300 mg/kg"}, "Mus musculus [12]": {"species_on_record": "Mus musculus", "assay": "Current response was measured from -60 mV depolarizing voltage steps at 100 uM concentration on 3 N1E-115 neuroblastoma cells.", "type": "functional", "procedure,_shortened": "(§4)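 Differentiated N1E-115 cells (3-5 days in 2.5% FCS, 2% DMSO), whole-cell clamped at -70 mV at room temperature. Bath had Cd2+ and TEA to block Ca2+ and K+ channels. Na+ currents evoked by steps from -80 to +60 mV after 90 ms prepulses to -90 or -60 mV, measured 1-2 min into compound exposure; reported as % of control.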"}, "Mus musculus [13]": {"tested_on": "Mus musculus", "assay": "Anticonvulsant activity in mice through seizures induced by subcutaneous pentylenetetrazole (scPTZ) tests after ip administration at a concentration of 300 mg/kg after 4 hours; active", "type": "functional, organism-based", "design": "dose 300 mg/kg"}, "Rattus norvegicus [14]": {"tested_on": "Rattus norvegicus", "assay": "Anticonvulsant activity was measured in rats through seizures induced by maximal electroshock (MES) tests by oral administration of drug after 2 hours.", "type": "functional", "procedure,_shortened": "as §1"}, "Mus musculus [15]": {"species_on_record": "Mus musculus", "assay": "Current response was measured on 1 uM GABA at 10 uM concentration on 5 isolated mouse cortical neurons.", "type": "functional"}, "Rattus norvegicus [16]": {"tested_on": "Rattus norvegicus", "assay": "Anticonvulsant activity was measured in rats through seizures induced by maximal electroshock (MES) tests by oral administration of drug after 30 minutes.", "type": "functional", "procedure,_shortened": "as §1"}, "Mus musculus [17]": {"species_on_record": "Mus musculus", "assay": "Current response was measured from -90 mV depolarizing voltage steps at 100 uM concentration on 5 N1E-115 neuroblastoma cells.", "type": "functional", "procedure,_shortened": "as §4"}, "[18]": {"assay": "dose eliciting minimal neurological toxicity in 50% of animals.", "type": "organism-based", "conditions": "rat, in vivo"}, "Mus musculus [19]": {"tested_on": "Mus musculus", "assay": "Neurotoxicity by rotarod test after intraperitoneal administration at a concentration of 300 mg/kg after 30 minutes; Inactive", "type": "functional, organism-based", "design": "dose 300 mg/kg"}, "Mus musculus [20]": {"species_on_record": "Mus musculus", "assay": "Current response was measured on 100 uM kainate at 100 uM concentration on 7 isolated mouse cortical neurons.", "type": "functional", "procedure,_shortened": "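Cultured mouse fetal cortical neurons, whole-cell clamped at -60 mV and 23 °C. Bath had 1 µM glycine, 10 µM picrotoxin, strychnine and tetrodotoxin. Currents evoked by 100 µM kainate pulses with and without 100 µM compound via rapid perfusion; expressed as % of control, mean ± SEM, Student's t-test.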"}, "Mus musculus [21]": {"tested_on": "Mus musculus", "assay": "Neurotoxicity determined by rotarod test after intraperitoneal administration at a concentration of 300 mg/kg after 4 hours; Inactive", "type": "functional, organism-based", "design": "dose 300 mg/kg"}, "Mus musculus [22]": {"tested_on": "Mus musculus", "assay": "Anticonvulsant activity in mice through seizures induced by subcutaneous pentylenetetrazole (scPTZ) tests after ip administration at a concentration of 300 mg/kg after 30 min; Active", "type": "functional, organism-based", "design": "dose 300 mg/kg"}, "Mus musculus [23]": {"tested_on": "Mus musculus", "assay": "Neurotoxicity by rotarod test after intraperitoneal administration at a concentration of 300 mg/kg after 4 hours; Active", "type": "functional, organism-based", "design": "dose 300 mg/kg"}, "Mus musculus [24]": {"tested_on": "Mus musculus", "assay": "Neurotoxicity by rotarod test after intraperitoneal administration at a concentration of 300 mg/kg after 30 minutes; Active", "type": "functional, organism-based", "design": "dose 300 mg/kg"}, "Mus musculus [25]": {"tested_on": "Mus musculus", "assay": "Anticonvulsant activity in mice through seizures induced by maximal electroshock (MES) tests after ip administration at a concentration of 100 mg/kg after 30 min; Active", "type": "functional, organism-based", "design": "dose 100 mg/kg"}, "Rattus norvegicus [26]": {"tested_on": "Rattus norvegicus", "assay": "Anticonvulsant activity in rats through seizures induced by maximal electroshock (MES) tests after oral administration at a concentration of 30 mg/kg after 1 hour.", "type": "functional", "procedure,_shortened": "as §1"}, "Rattus norvegicus [27]": {"tested_on": "Rattus norvegicus", "assay": "Anticonvulsant activity was measured in rats through seizures induced by maximal electroshock (MES) tests by oral administration of drug at a concentration of 30 mg/kg after 2 hours.", "type": "functional", "procedure,_shortened": "as §1"}, "Rattus norvegicus [28]": {"tested_on": "Rattus norvegicus", "assay": "as §3", "type": "functional, organism-based", "procedure,_shortened": "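Rats given a single oral dose of 30 or 50 mg/kg, depending on compound. Minimal neurotoxicity was scored at 15, 30, 60, 120 and 240 min after dosing, alongside the MES test. Scores are graded by the percentage of animals affected.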"}, "Rattus norvegicus [29]": {"tested_on": "Rattus norvegicus", "assay": "Anticonvulsant activity was measured in rats through seizures induced by maximal electroshock (MES) tests by oral administration of drug at a concentration of 30 mg/kg after 15 minutes.", "type": "functional", "procedure,_shortened": "as §1"}, "Rattus norvegicus [30]": {"tested_on": "Rattus norvegicus", "assay": "Anticonvulsant activity was measured in rats through seizures induced by maximal electroshock (MES) tests by oral administration of drug at a concentration of 30 mg/kg after 30 minutes.", "type": "functional", "procedure,_shortened": "as §1"}, "Mus musculus [31]": {"tested_on": "Mus musculus", "assay": "Anticonvulsant activity in mice through seizures induced by sc pentylenetetrazole (intraperitoneal administration at a concentration of 300 mg/kg after 4 hours; Inactive", "type": "functional, organism-based", "design": "dose 300 mg/kg"}, "Mus musculus [32]": {"tested_on": "Mus musculus", "assay": "Anticonvulsant activity in mice through seizures induced by maximal electroshock (MES) tests after ip administration at a concentration of 300 mg/kg after 4 hours; Active", "type": "functional, organism-based", "design": "dose 300 mg/kg"}},
  "note": "Values joined by “and” are separate entries in the source; they are usually repeats but may differ in a detail not shown here. Identical values can stand only once. Active and inactive are the calls of the source. No cut-off for these calls is given here.",
  "data": [
    {"smiles": "Nc1ccc(N2C(=O)c3ccccc3C2=O)c(Cl)c1", "values": [
      {"measurement": "Activity in animals", "setting": "Rattus norvegicus [1]", "result": 75, "unit": "%"},
      {"measurement": "ED50", "setting": "Rattus norvegicus [2]", "result": "> 250", "unit": "mg/kg"},
      {"measurement": "Toxicity", "setting": "Rattus norvegicus [3]", "result": "No toxicity"},
      {"measurement": "Activity in animals", "setting": "Rattus norvegicus [4]", "result": 100, "unit": "%"},
      {"measurement": "Activity", "setting": "Mus musculus [5]", "result": "Active"},
      {"measurement": "ED50", "setting": "Rattus norvegicus [6]", "result": 5.7, "unit": "mg/kg"},
      {"measurement": "Activity in animals", "setting": "Rattus norvegicus [7]", "result": 100, "unit": "%"},
      {"measurement": "Response", "setting": "Mus musculus [8]", "result": 142, "unit": "%"},
      {"measurement": "Activity", "setting": "Mus musculus [9]", "result": "Active"},
      {"measurement": "Response", "setting": "Mus musculus [10]", "result": 118, "unit": "%"},
      {"measurement": "Activity", "setting": "Mus musculus [11]", "result": "inactive"},
      {"measurement": "Response", "setting": "Mus musculus [12]", "result": 49, "unit": "%"},
      {"measurement": "Activity", "setting": "Mus musculus [13]", "result": "Active"},
      {"measurement": "Activity in animals", "setting": "Rattus norvegicus [14]", "result": 100, "unit": "%"},
      {"measurement": "Response", "setting": "Mus musculus [15]", "result": "174% and 99%"},
      {"measurement": "Activity in animals", "setting": "Rattus norvegicus [16]", "result": 100, "unit": "%"},
      {"measurement": "Response", "setting": "Mus musculus [17]", "result": 62, "unit": "%"},
      {"measurement": "TD50", "setting": "[18]", "result": "> 500", "unit": "mg/kg"},
      {"measurement": "Activity", "setting": "Mus musculus [19]", "result": "inactive"},
      {"measurement": "Response", "setting": "Mus musculus [20]", "result": 74, "unit": "%"},
      {"measurement": "Activity", "setting": "Mus musculus [21]", "result": "inactive"}
    ]},
    {"smiles": "Nc1cccc(N2C(=O)c3ccccc3C2=O)c1", "values": [
      {"measurement": "Activity", "setting": "Mus musculus [22]", "result": "Active"},
      {"measurement": "Activity", "setting": "Mus musculus [23]", "result": "Active"},
      {"measurement": "Activity", "setting": "Mus musculus [24]", "result": "Active"},
      {"measurement": "Activity", "setting": "Mus musculus [25]", "result": "Active"},
      {"measurement": "Activity in animals", "setting": "Rattus norvegicus [26]", "result": 75, "unit": "%"},
      {"measurement": "Activity in animals", "setting": "Rattus norvegicus [27]", "result": 75, "unit": "%"},
      {"measurement": "Activity in animals", "setting": "Rattus norvegicus [7]", "result": 100, "unit": "%"},
      {"measurement": "Toxicity", "setting": "Rattus norvegicus [28]", "result": "Not toxic"},
      {"measurement": "Activity in animals", "setting": "Rattus norvegicus [29]", "result": 50, "unit": "%"},
      {"measurement": "Activity in animals", "setting": "Rattus norvegicus [30]", "result": 100, "unit": "%"},
      {"measurement": "Activity", "setting": "Mus musculus [31]", "result": "inactive"},
      {"measurement": "Activity", "setting": "Mus musculus [32]", "result": "Active"}
    ]}
  ]
}
